# Source: PubChem BioAssay (several laboratories)
# The list is not random: actives were taken first. Their share in the collection is about 8.7%.
# PostGolgi ctrl – inhibits growth of the yeast control strain; efflux-deficient yeast background strain, growth absorbance A615, 16 h; inhibition, % at 10 µM; hit rate 5% among 98,000
# PostGolgi yeast – growth inhibition of a yeast mutant, post-Golgi transport screen. post-Golgi transport phenotypic cell assay. inhibition, % at 10 µM. hit rate 0.9% among 98,000. AID 739;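 also: yeast cells grown in 1536-well plates; yeast grown about 18 h at 30C before absorbance read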
# Cav32 inh – human Cav3.2 channel inhibition, primary screen; AID 449739; hit rate 4% among 100,000; B-score at 10 µM; O95180; Cav3.2-expressing cells, Fluo-4 calcium fluorescence FDSS; active compounds read low;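 active = single-dose well whose peak fluorescence ratio is a statistical outlier from its plate by either plate-standardised score or position-corrected B-score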
# tolC growth inh – blocks growth of E. coli BW25113 tolC mutant; hit rate 2.2% among 65,000; OD615; AID 573; growth inhibition, % at 10 µM (by protocol);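 active = growth inhibition at or above a cutoff equal to the mean over every tested compound plus 3 SD, cut at about 60% in these data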;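 also: growth measured after 20 h incubation at 37 °C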
#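 System: E. coli ΔtolC::kan strain BW25113; Buffer or medium: LB broth supplemented with 50 µg/mL kanamycin; Compound: 10 µM final, single dose; Incubation: bacterial growth with compound for 20 h at 37 °C; Signal: A615 absorbance measurement; Evaluation: growth inhibition in percent.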
# Pyk2 oligo antag – antagonists of human Pyk2 oligomerization. Q14289. Q293 cells, Pyk2 FERM NanoBiT luminescence; active compounds read low. z-score (the deposit names both 25 µM and 10 µM). hit rate 0.83% among 99,000;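 active = Z-score of -3 or lower, scaled per plate to the spread of control and sample wells; inactive = z-score above -3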;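 also: negative z-score means lost luminescence so less FERM oligomerization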
# E coli WT exp – blocks growth of wild type E. coli BW25113; OD600 absorbance; growth inhibition, % at 100 µM; hit rate 0.15% among 98,000;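 active = growth inhibition above about 50% at one test dose, limit read from the data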;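 also: growth measured after 20 h incubation at 37 °C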
# The depositor's hits bear a star; . = no result given. Rule as the data show it, unless noted: active = inhibition above about 30%; inactive = the rest.
SMILES,PostGolgi ctrl,PostGolgi yeast,Cav32 inh,tolC growth inh,Pyk2 oligo antag,E coli WT exp
Cc1noc2ncnc(Oc3ccc(F)cc3)c12,12.1,4.3,0.033,.,0.91,6.0
O=C(O)c1ccc(S(=O)(=O)N2CCC(c3nc(-c4ccccc4Cl)no3)CC2)cc1,-2.5,-9.7,0.266,35.2,-0.22,-1.0
OCCCc1nc2n(n1)C(c1ccccc1)C=C(c1ccc(F)cc1)N2 (configuration not stated),6.1,1.1,0.0109,-17.1,0.73,3.0
CCCCOn1c(C)c(C(=O)OCC)c2c3nonc3ccc21,.,.,-2.67,66.0*,-0.5,.
Clc1ccc(Cl)c(OCc2cc(-c3ccccc3Cl)on2)c1,4.1,-2.2,-0.0123,.,0.38,-2.0
Cc1ccc(OCc2nnc(SCC(=O)CC(=O)Nc3ccccc3)o2)cc1,33.0*,-9.3,-1.05,2.1,-0.31,11.0
COC(=O)c1[nH]c2ccc(Cl)cc2c1NC(=O)CN1CCc2cc(OC)c(OC)cc2C1,30.7*,4.5,0.0147,33.3,-1.04,-7.0
C=CCNC(=O)c1onc(CSc2ccc(F)cc2)c1C(=O)NCCOC,45.5*,-0.5,1.49,.,.,0.0
Nc1nc(CN2CCN(c3ccccn3)CC2)nc(Nc2ccc(Cl)cc2)n1,3.5,14.8,-2.7,47.7,0.84,16.0
O=C(N1CCOCC1)N(CCN1CCOCC1)Cc1cccc(Cl)c1,18.4,0.2,0.681,-9.6,0.09,0.0
C=CCc1cc(C(=O)N2CCCCC2)ccc1O,-0.6,-0.7,.,0.0,0.14,4.0
O=C(NC1CCCCC1)C(c1cccs1)N(Cc1cccs1)C(=O)c1ccco1 (configuration not stated),18.9,-2.5,-4.06*,56.2,-2.86,-14.0
C=CCn1c(SCc2c(C)noc2C)nc2sc(C)c(C)c2c1=O,34.9*,-4.3,-3.32,.,-1.14,-13.0
CCSCCOC(=O)C1=C(C)NC2=C(C(=O)CCC2)C1c1coc2ccccc2c1=O (configuration not stated),7.7,-2.0,-2.8,7.5,0.07,-4.0
Clc1cccc(Cl)c1CSc1cc2c(nn1)-c1ccccc1CC2,4.5,-2.4,-3.95*,.,-1.05,-18.0
COc1cc(C)nc(N(Cc2ccccc2)S(=O)(=O)c2ccccc2)n1,32.9*,-0.6,-3.11,54.6,-1.65,-15.0
Cc1c(C(=O)N2CCN(S(C)(=O)=O)CC2)oc2ccccc12,34.0*,-8.0,0.366,2.4,0.7,7.0
Cc1cccc(OCCCC(=O)N2CCCc3ccccc32)c1C,27.1,-1.0,-2.97,.,0.2,2.0
CCCCC1(Cc2ccc([N+](=O)[O-])cc2)C(=O)N(c2ccccc2)N(c2ccccc2)C1=O,12.8,2.8,-4.8*,.,-0.99,-27.0
